# ChEMBL document CHEMBL1130289, “Polyanion inhibitors of human immunodeficiency virus and other viruses. 5. Telomerized anionic surfactants derived from amino acids” (J Med Chem, 1997)
# How the values were obtained:
# CEM-4 = experiment: Cytotoxic concentration required to reduce the viability of uninfected cells by 50% after 5 days of incubation in the presence on CEM-4 cells.; type: functional; conditions: Homo sapiens, CEM-4, 120 h
# Procedure, shortened: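 Uninfected CEM-4 cells were incubated with compound for 5 days. CC50 is the concentration that reduced viability by 50%. Values average at least two separate experiments.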
# [1] = system: Human immunodeficiency virus 1; experiment: Inhibitory concentration required to inhibit HIV-induced cytopathicity in CEM-4 cells by 50% based in the MTT assay; Not active; type: functional, organism-based
# [2] = system: Human immunodeficiency virus 1; experiment: Inhibitory concentration required to inhibit HIV-induced cytopathicity in CEM-4 cells by 50% based in the MTT assay; type: functional, organism-based; conditions: Human immunodeficiency virus 1, CEM-4
# Human betaherpesvirus 5 [3] = experiment: Concentration required to inhibit HCMV(Davis) induced cytopathicity in HEL cells by 50%; type: functional, organism-based; conditions: Human betaherpesvirus 5, HEL
# Procedure, shortened: (§1)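 Virus was added to the cell monolayers in the presence of compound. Incubation continued until the viral cytopathic effect was scored. IC50 is the concentration that reduced virus-induced cytopathicity by 50%.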
# [4] = system: Human immunodeficiency virus 2; experiment: Concentration required to inhibit HIV-2 induced cytopathicity in MT-4 cells by 50%; type: functional, organism-based; conditions: Human immunodeficiency virus 2, MT4
# Procedure, shortened: (§2)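 MT-4 cells were infected with HIV-1 (strain HTLV-IIIB/LAI) or HIV-2 (strain LAV-2 ROD) and exposed to compound. IC50 is the concentration that inhibited HIV-induced cytopathicity by 50%. Values are means of two separate experiments.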
# HEL = experiment: Minimum cytotoxic concentration required to cause a microscopically detectable alteration of normal cell morphology in HEL cells; type: functional, Homo sapiens
# [5] = system: Human immunodeficiency virus 1; experiment: Concentration required to inhibit HIV-1 induced cytopathicity in MT-4 cells by 50%; type: functional, organism-based; conditions: Human immunodeficiency virus 1, MT4; procedure, shortened: as §2
# E6SM = experiment: Minimum cytotoxic concentration required to cause a microscopically detectable alteration of normal cell morphology in E6SM cells; type: functional, Homo sapiens
# Procedure, shortened: (§3)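 Uninfected E6SM, HeLa or Vero cells were exposed to compound and examined by microscopy. MCC is the lowest concentration causing a detectable alteration of normal cell morphology.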
# Human alphaherpesvirus 1 [6] = experiment: Concentration required to inhibit HSV-1(KOS) induced cytopathicity in E6SM cells by 50%; conditions: Human alphaherpesvirus 1, E6SM
# Sindbis virus = experiment: Concentration required to inhibit Sindbis induced cytopathicity in Vero cells by 50%; type: functional, organism-based; procedure, shortened: as §1
# Coxsackievirus = experiment: Concentration required to inhibit Coxsackie induced cytopathicity in HeLa cells by 50%; type: functional, organism-based; procedure, shortened: as §1
# [7] = system: Human immunodeficiency virus 1; experiment: Concentration required to inhibit by 50% syncytium formation between MOLT-4 cells and HIV-1(IIIB); type: functional, organism-based; conditions: Human immunodeficiency virus 1, MOLT-4
# Procedure, shortened: (§4)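 Uninfected MOLT-4 cells were co-cultured with HUT-78 cells chronically infected with HIV-1 (IIIB) or HIV-2 (ROD), in the presence of compound. The end point was syncytium formation, and IC50 is the concentration giving 50% inhibition. Values are means of two separate experiments.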
# HeLa = experiment: Minimum cytotoxic concentration required to cause a microscopically detectable alteration of normal cell morphology in HeLa cells; type: functional, Homo sapiens; procedure, shortened: as §3
# Human respirovirus 3 = experiment: Concentration required to inhibit parainfluenza-3 induced cytopathicity in Vero cells by 50%; type: functional, organism-based; conditions: Human respirovirus 3, Vero; procedure, shortened: as §1
# Poliovirus 1 = experiment: Concentration required to inhibit Polio-1 induced cytopathicity in HeLa cells by 50%; type: functional, organism-based; conditions: Enterovirus C
# [8] = system: Vesicular stomatitis virus; experiment: Concentration required to inhibit vesicular stomatitis induced cytopathicity in E6SM cells by 50%; type: functional, organism-based
# Human betaherpesvirus 5 [9] = experiment: Concentration required to inhibit HCMV(AD169) induced cytopathicity in HEL cells by 50%; type: functional, organism-based; conditions: Human betaherpesvirus 5, HEL; procedure, shortened: as §1
# Tacaribe virus = experiment: Concentration required to inhibit Tacaribe induced cytopathicity in Vero cells by 50%; type: functional, cell-based; conditions: Mammarenavirus tacaribeense
# Vero = experiment: Minimum cytotoxic concentration required to cause a microscopically detectable alteration of normal cell morphology in Vero cells; type: functional, Chlorocebus sabaeus; procedure, shortened: as §3
# Vaccinia virus = experiment: Concentration required to inhibit Vaccinia induced cytopathicity in E6SM cells by 50%; type: functional, organism-based; conditions: Orthopoxvirus vaccinia
# Junin virus = experiment: Concentration required to inhibit Junin induced cytopathicity in Vero cells by 50%; type: functional, organism-based; conditions: Mammarenavirus juninense
# Human alphaherpesvirus 1 [10] = experiment: Concentration required to inhibit HSV-1 TK-(B2006) induced cytopathicity in E6SM cells by 50%; conditions: Human alphaherpesvirus 1, E6SM
# Human alphaherpesvirus 2 = experiment: Concentration required to inhibit HSV-2(G) induced cytopathicity in E6SM cells by 50%; conditions: Human alphaherpesvirus 2, E6SM
# [11] = system: Mammalian orthoreovirus 1; experiment: Concentration required to inhibit reovirus-1 induced cytopathicity in Vero cells by 50%; type: functional, organism-based; conditions: Mammalian orthoreovirus 1, Vero; procedure, shortened: as §1
# MT4 = experiment: Concentration required to reduce the viability of mock-infected MT-4 cells by 50%; type: functional; conditions: Homo sapiens
# Procedure, shortened: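 Mock-infected MT-4 cells were exposed to compound. CC50 is the concentration that reduced cell viability by 50%. Values are means of two separate experiments.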
# [12] = system: Human immunodeficiency virus 2; experiment: Concentration required to inhibit by 50% syncytium formation between MOLT-4 cells and HIV-2 (ROD) infected HUT-78 cells; type: functional, organism-based; conditions: Human immunodeficiency virus 2, MOLT-4; procedure, shortened: as §4
# Semliki Forest virus = experiment: Concentration required to inhibit forest induced cytopathicity in Vero cells by 50%; type: functional, organism-based; procedure, shortened: as §1
smiles,measurement,setting,value
CCCCCCCCCCCCSCCCCC(=O)NCCCCCCCCCCC(=O)NC(CCC(=O)[O-])C(=O)O.[Na+] (configuration not stated),CC50,CEM-4,> 100 µg/mL
same,IC50,[1],Not Active
CCCCCCCCCCCCSCCCCCCC(=O)N(CC)CCCCCCCCCCC(=O)NC(CCC(=O)[O-])C(=O)O.[Na+] (configuration not stated),IC50,[2],21 µg/mL
same,CC50,CEM-4,> 100 µg/mL
CCCCCCCCCCCCSCCCCCCCCCCCCCCCCCCCCCCCCCCCCCCC(=O)NCCCCCCCCCCC(=O)NC(CCC(=O)[O-])C(=O)O.[Na+] (configuration not stated),IC50,[2],15 µg/mL
same,CC50,CEM-4,> 100 µg/mL
CCCCCCCCCCCCSCCCCCCCCCCCCCCC(=O)NCCCCCCCCCCC(=O)NC(CCC(=O)[O-])C(=O)O.[Na+] (configuration not stated),IC50,[2],12 µg/mL
same,CC50,CEM-4,> 100 µg/mL
CCCCCCCCCCCCSCCCCCCCCCCC(=O)N(CC)CCCCCCCCCCC(=O)NCC(=O)[O-].[Na+],IC50,[2],120 µg/mL
same,CC50,CEM-4,> 100 µg/mL
CCCCCCCCCCCCSCCCCCCCCCCCCCCCCCCCCCCCCCCC(=O)N(C)CCCCCCCCCCC(=O)[O-].[Na+],CC50,CEM-4,> 200 µg/mL
same,IC50,[1],Not Active
CCCCCCCCCCCCSCCCCCCCCCCCCCCCCCCCCCCC(=O)N(CC)CCCCCCCCCCC(=O)[O-].[Na+],IC50,[2],4 µg/mL
same,CC50,CEM-4,50 µg/mL
CCCCCCCCCCCCSCCCCCCCCCCCCCCCCC(=O)N(CC)CCCCCCCCCCC(=O)NCCC(=O)[O-].[Na+],CC50,CEM-4,> 100 µg/mL
same,IC50,[1],Not Active
CCCCCCCCCCCCSCCCCCCCCCCCCCCCCCCCCCCCCCCCCC(=O)NCCCCCCCCCCC(=O)NCC(=O)[O-].[Na+],IC50,[2],194 µg/mL
same,CC50,CEM-4,> 300 µg/mL
CCCCCCCCCCCCSCCCCCCCCCCCCCCCCCCCCCCCCCCCCCCCCCCCCCCCCC(=O)N(C)CCCCCCCCCCC(=O)[O-].[Na+],CC50,CEM-4,> 200 µg/mL
same,IC50,[1],Not Active
CCCCCCCCCCCCSCCCCCCCCCCCCCCCCCCCCCCCCCCCCCCCCCCCCCCCCC(=O)NCCCCCCCCCCC(=O)[O-].[Na+],IC50,Human betaherpesvirus 5 [3],15 µg/mL
same,IC50,[4],1.3 µg/mL
same,MMC,HEL,>50 µg/mL
same,IC50,[5],5 µg/mL
same,MMC,E6SM,200 µg/mL
same,IC50,Human alphaherpesvirus 1 [6],> 100 µg/mL
same,IC50,Sindbis virus,> 200 µg/mL
same,IC50,Coxsackievirus,> 200 µg/mL
same,IC50,[7],30 µg/mL
same,MMC,HeLa,>200 µg/mL
same,IC50,Human respirovirus 3,> 200 µg/mL
same,IC50,Poliovirus 1,> 200 µg/mL
same,IC50,[8],> 100 µg/mL
same,IC50,Human betaherpesvirus 5 [9],40 µg/mL
same,IC50,Tacaribe virus,> 50 µg/mL
same,MMC,Vero,>200 µg/mL
same,IC50,Vaccinia virus,> 100 µg/mL
same,IC50,Junin virus,> 50 µg/mL
same,CC50,CEM-4,> 50 µg/mL
same,IC50,Human alphaherpesvirus 1 [10],> 100 µg/mL
same,IC50,Human alphaherpesvirus 2,20 µg/mL
same,IC50,[1],Not Active
same,IC50,[11],> 200 µg/mL
same,CC50,MT4,> 250 µg/mL
same,IC50,[12],50 µg/mL
same,IC50,Semliki Forest virus,> 200 µg/mL
CCCCCCCCCCCCSCCCCCCCCCCCCCCCCCCCCCCCCCCCCCCCCCCCCCCCCCCCCCCCCCCCCCCCCCCCCC(=O)N(CC)CCCCCCCCCCC(=O)NCCC(=O)[O-].[Na+],CC50,CEM-4,> 100 µg/mL
same,IC50,[1],Not Active
CCCCCCCCCCCCSCCCCCCCCCCCCCCCCCCCCCCCCCCCCCCCCCCCCCCCCCCCCCCCCCCCCCCCCCCCCCCCCCCCCCCCCCCCCCCCCC(=O)N(CC)CCCCCCCCCCC(=O)[O-].[Na+],IC50,[2],5 µg/mL
same,CC50,CEM-4,30 µg/mL
CCCCCCCCCCCCSCCCCCCCCCCCCCCCCC(=O)NCCCCCCCCCCC(=O)NCCC(=O)[O-].[Na+],CC50,CEM-4,> 100 µg/mL
same,IC50,[1],Not Active
